ARFGAP1 inh – inhibits rat ARF GTPase activating protein 1; Q62848; Arfgap1-stimulated ARF1 GTP hydrolysis, GDP FP detection; AID 651572; 360,000 compounds, 0.26% hits; inhibition, % at 16.5 µM;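 active = inhibition above a per-plate limit, mean inhibition of low control wells plus 3 SD, cut at about 25% in these data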
Target sequence (Q62848 1-136 limits assumed): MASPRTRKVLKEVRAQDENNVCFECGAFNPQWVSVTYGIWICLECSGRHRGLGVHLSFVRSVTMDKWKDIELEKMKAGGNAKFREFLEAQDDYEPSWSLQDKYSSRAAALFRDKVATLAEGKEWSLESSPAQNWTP
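Material: rat Arfgap1 catalytic domain, aa 1-136; also added: human ARF1(Δ1-17)-GTP substrate; compound dosing: one concentration, 16.5 µM, DMSO 1.26%; incubation: GTP hydrolysis reaction 2 h at 25 °C; measured by: Tracer-displacement fluorescence polarization with EDTA stop, 620/688 nm; evaluation: % inhibition from polarization; repeats: one replicate per compound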
PAFAH2 FP inh – inhibitors of human PAFAH2; recombinant PAFAH2, FP-rhodamine activity probe, fluorescence polarization; 340,000 compounds, 0.99% hits; Q99487; inhibition, % at 3.39 µM;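 active = inhibition above the mean over all tested compounds plus 3 SD, cut at about 30% in these data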;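 also: inhibitors block probe labeling of enzyme so polarization drops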
ASAP1 inh – blocks human ASAP1-stimulated Arf1 GTP hydrolysis; Q9ULH1; GDP FP detection; inhibition, % at 16.5 µM; 360,000 compounds, 0.19% hits; in the data active = inhibition above about 25%
PAFAH1B3 FP inh – inhibitors of human PAFAH1B3; recombinant PAFAH1B3, FP-rhodamine probe, fluorescence polarization; inhibition, % at 3.39 µM; 340,000 compounds, 0.28% hits;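 active = inhibition above the screen-wide average of all tested compounds plus 3 SD, cut at about 25% in these data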
PAFAH1B2 FP inh – PAFAH1B2 (human) inhibition; P68402; recombinant PAFAH1B2, FP-rhodamine activity probe, fluorescence polarization; inhibition, % at 3.39 µM; 340,000 compounds, 1.2% hits;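 active = inhibition above the mean of all tested compounds plus 3 SD, cut at about 24% in these data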
pPAFAH inh – inhibitors of human plasma PAF acetylhydrolase (pPAFAH) | recombinant pPAFAH, FP-rhodamine probe fluorescence polarization | inhibition, % at 3.39 µM | 330,000 compounds, 1.5% hits | AID 463082;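 active = inhibition above the mean inhibition across the screen plus 3 SD, cut at about 25% in these data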;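 also: inhibitors block binding of the rhodamine activity-based probe so polarization drops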
ARFGAP1 inh conf – confirmation of rat ARFGAP1 inhibitors. shares compounds with ARFGAP1 inh. ARFGAP1-stimulated ARF1 GTP hydrolysis, GDP tracer FP. inhibition, % at 16.5 µM. 890 compounds, 30% hits;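 active = average inhibition over triplicates above the hit cutoff set in the earlier primary screen, cut at about 25% in these data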
Target sequence (Q62848 whole entry, looked up): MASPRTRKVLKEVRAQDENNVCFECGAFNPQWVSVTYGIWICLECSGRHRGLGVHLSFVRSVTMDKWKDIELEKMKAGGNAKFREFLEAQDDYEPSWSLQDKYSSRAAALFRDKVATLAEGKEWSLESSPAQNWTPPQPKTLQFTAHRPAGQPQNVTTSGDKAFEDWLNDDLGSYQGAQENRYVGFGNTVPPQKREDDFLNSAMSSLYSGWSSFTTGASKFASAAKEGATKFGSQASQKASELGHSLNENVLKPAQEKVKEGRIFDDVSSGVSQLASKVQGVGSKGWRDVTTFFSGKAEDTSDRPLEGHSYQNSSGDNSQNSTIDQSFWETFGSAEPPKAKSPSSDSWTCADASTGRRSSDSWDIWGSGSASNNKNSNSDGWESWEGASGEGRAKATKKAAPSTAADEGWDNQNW
Of the large screens only hits and unclear results are named; the others gave an inactive call (follow-up assays come after a bar, where shown); ! = not confirmed by another sample. Hits are enriched below; roughly 2.8% of the tested compounds scored in any of these assays.

CC[C@H](NC(=O)/C=C/[C@H]1O[C@@H](n2cc(C)c(=O)[nH]c2=O)C[C@@H]1O)c1ccccc1	none (no result: PAFAH2 FP inh, PAFAH1B3 FP inh, PAFAH1B2 FP inh, pPAFAH inh)
COc1ccc(C(=O)OCCCOC(=O)c2ccc(OC)cc2OC)c(OC)c1	none
OC(CNCCC1C=Nc2ccccc21)Cn1c2ccc(Cl)cc2c2cc(Cl)ccc21 (centres undefined)	ARFGAP1 inh 28.0 | ARFGAP1 inh conf 42.2
O=C(Nc1cccc(-c2cc3ccccc3oc2=O)c1)c1ccc(Br)o1	ARFGAP1 inh 26.8 | ARFGAP1 inh conf inactive
CC(C)N1CCN(Cc2ccc(-c3ccccc3)cc2)CC1CCO (centres undefined)	none
Clc1cccc(CNc2nc(-c3cccnc3)nc3ccccc23)c1	ARFGAP1 inh 31.9 (no result: pPAFAH inh) | ARFGAP1 inh conf 26.9
CO/N=C/c1cccn1-c1nccc(OC)c1C#N	ARFGAP1 inh 30.6 (no result: PAFAH2 FP inh, PAFAH1B3 FP inh, PAFAH1B2 FP inh) | ARFGAP1 inh conf inactive
OC(c1cccc(Cl)c1)c1nc(-c2csc3ccccc23)cs1 (centres undefined)	ARFGAP1 inh 24.6 (no result: PAFAH2 FP inh, PAFAH1B3 FP inh, PAFAH1B2 FP inh, pPAFAH inh) | ARFGAP1 inh conf inactive
Cc1csc(=Nc2cccnc2)n1Cc1ccco1	none
CCCNC(=O)c1cc(C2CCCN(C(=O)C3CCCCC3)C2)on1 (centres undefined)	none (no result: PAFAH2 FP inh, PAFAH1B3 FP inh, PAFAH1B2 FP inh, pPAFAH inh)
c1ccc(CCn2cnc3ccccc32)cc1	ARFGAP1 inh 26.0 | ARFGAP1 inh conf inactive
CCc1cc(C(=O)NNC(=O)CCl)sc1C	ARFGAP1 inh 24.8 | ARFGAP1 inh conf inactive
Cc1ccc(N2C(=O)/C(=C\c3ccco3)SC2=S)cc1	none
CN(C)C(=O)CCc1ccc2c3c([nH]c2c1)[C@]1(C)[C@@H](C(=O)N2CCCCC2)C[C@H](CC(=O)NCCN2CCOCC2)C(=O)N1CC3	none
Cn1cnc2ncnn2c1=S	none (no result: PAFAH2 FP inh, PAFAH1B3 FP inh, PAFAH1B2 FP inh, pPAFAH inh)
COc1cc([C@@H]2CC=C(C(=O)O)[C@H](c3ccc(Cl)cc3)N2S(=O)(=O)c2ccc(C)cc2)cc(OC)c1OC	none
COc1cccc2c1OC1(N3CCOCC3)CCCCC1C2C[N+](=O)[O-] (centres undefined)	none (no result: PAFAH2 FP inh, PAFAH1B3 FP inh, PAFAH1B2 FP inh, pPAFAH inh)
CCN1CCN(C(=O)Cn2ncc3c([nH]c4ccc(C)cc43)c2=O)CC1	ARFGAP1 inh 25.1 | ARFGAP1 inh conf 29.1
CC(NC(=O)COC(=O)c1ccccc1O)C1CC2CCC1C2 (centres undefined)	none
Clc1cccc(Nc2nc(-c3ccncc3)nc3ccccc23)c1	ARFGAP1 inh 39.3 | ARFGAP1 inh conf 50.1
CN(CCc1ccccc1)C(c1cc2ccccc2o1)c1nnnn1C(C)(C)C (centres undefined)	none (no result: PAFAH2 FP inh, PAFAH1B3 FP inh, PAFAH1B2 FP inh, pPAFAH inh)
CC1=CC(=O)c2ccccc2C1=O	ARFGAP1 inh 26.1! | ARFGAP1 inh conf inactive
CCC1CCC2(CC1)NC(=O)N(CC(=O)Nc1cccc(S(=O)(=O)N(C)c3ccccc3)c1)C2=O (centres undefined)	ARFGAP1 inh 41.1 | ARFGAP1 inh conf inactive
O=C(Nc1ccccc1N1CCCCC1)c1ccc(-c2ccc(Cl)cc2)o1	ARFGAP1 inh 27.1 | ARFGAP1 inh conf inactive
O=C(NC(=S)Nc1ccc2c(c1)OCCO2)c1ccccc1	ARFGAP1 inh 24.9 | ARFGAP1 inh conf inactive
Cc1cc(OCc2cc(C(=O)N(C)C3CCOC3)no2)cc(C)c1Cl (centres undefined)	none
O=C(NCc1cccnc1)c1cc(C2CCCCN2S(=O)(=O)c2ccc(F)cc2F)on1 (centres undefined)	none (no result: PAFAH2 FP inh, PAFAH1B3 FP inh, PAFAH1B2 FP inh, pPAFAH inh)
O=C(Nc1ccccc1N1CCCC1)c1ccc(Cl)cc1Cl	ARFGAP1 inh 29.6 | ARFGAP1 inh conf inactive
c1cc(-c2ccc(N3CCOCC3)cc2)n2ccnc2c1	none (no result: PAFAH2 FP inh, PAFAH1B3 FP inh, PAFAH1B2 FP inh, pPAFAH inh)
CN(C(=O)CSc1ncnc2sc3c(c12)CCCC3)C1CCS(=O)(=O)C1 (centres undefined)	none
CCCCCNC(=O)C(C1CC1)n1c(=O)c(-c2cc3ccccc3[nH]2)nc2ccccc21 (centres undefined)	none (no result: PAFAH2 FP inh, PAFAH1B3 FP inh, PAFAH1B2 FP inh, pPAFAH inh)
CC(C)N1CCN(Cc2ccc(-c3ccccc3Cl)o2)CC1CCO (centres undefined)	ARFGAP1 inh 29.1 | ARFGAP1 inh conf inactive
O=C(Nc1nc2ccc(SC(F)F)cc2s1)c1ccc(NS(=O)(=O)c2ccc(F)c(F)c2)cc1	ARFGAP1 inh 25.9 | ARFGAP1 inh conf 29.8
Cc1cc(C(=O)N/N=C2\CCCC(=O)C2)c(C)o1	none (no result: pPAFAH inh)
O=C(Cc1ccc(NC(=O)C2CCCN(C(=O)C3CCC3)C2)cc1)Nc1cccc(C(=O)N2CCCC2)c1 (centres undefined)	none (no result: pPAFAH inh)

Assay outcomes (PubChem BioAssay)
